In the library only some 2.6% were active in any assay of this set; here they are far more common.
ABHD4 inh – ABHD4 (mouse) inhibition, primary FP screen. purified mABHD4, FP-Rh probe fluorescence polarization. Q8VD66. inhibition, % at 8.92 µM. actives 0.54% (n = 370,000);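 active = inhibition exceeding the mean over every tested compound plus 3 SD, cut at about 30% in these data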
Target sequence (Q8VD66 whole entry, looked up): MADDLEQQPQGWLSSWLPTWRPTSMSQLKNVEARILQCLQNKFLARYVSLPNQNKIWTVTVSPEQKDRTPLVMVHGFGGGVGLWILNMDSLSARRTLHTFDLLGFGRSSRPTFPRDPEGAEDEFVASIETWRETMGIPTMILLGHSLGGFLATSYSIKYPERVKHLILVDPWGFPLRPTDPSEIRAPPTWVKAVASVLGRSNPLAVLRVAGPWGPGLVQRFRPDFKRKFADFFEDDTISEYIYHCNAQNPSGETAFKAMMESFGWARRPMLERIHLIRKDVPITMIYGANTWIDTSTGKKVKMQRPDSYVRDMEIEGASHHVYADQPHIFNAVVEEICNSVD
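Assay system: wild-type mouse ABHD4 protein; compound: single nominal dose of 8.92 µM, 0.89% DMSO final; schedule: 45 min + 60 min at 25 °C; measured by: FP readout, ex 525 nm / em 598 nm; evaluation: % inhibition of FP-Rh probe binding versus controls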
HTRA1 inhibitor – inhibitors of human serine peptidase HTRA1 | recombinant HTRA1, FP-rhodamine activity-based probe, fluorescence polarization | inhibition, % at 5.96 µM | actives 0.5% (n = 340,000); in the data active = inhibition above about 36%
TCR CD3 inh – blocks the human TCR-CD3 interaction. TAMRA-labeled TCR probe fluorescence, biochemical. inhibition, % at 9.4 µM. actives 0.37% (n = 360,000); in the data active = inhibition above about 19%;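 also: recombinant mutant TCR 2C K166C tagged with TAMRA read by polarization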
SIAE primary – human SIAE inhibition, primary screen; SIAE FP-Rh probe binding, fluorescence polarization; inhibition, % at 9.66 µM; actives 0.69% (n = 370,000); AID 1053197;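 active = inhibition above a cutoff: mean of compounds within the control limits plus 3 SD of those, cut at about 17% in these data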
PRMT1 inh – PRMT1 (human) inhibition, primary screen. Q99873. inhibition, % at 2.79 µM. AID 652257. actives 1.3% (n = 370,000). recombinant PRMT1, activity-based probe fluorescence polarization;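 active = inhibition above about 21% made by adding two undisclosed values, limit read from the data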
SIAE inh conf – human SIAE inhibition, confirmation; SIAE FP-Rh activity-based probe, fluorescence polarization; shares compounds with SIAE primary; inhibition, % at 9.66 µM; AID 1117263; actives 13% (n = 2,300);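 active = mean inhibition of the replicates above the hit cutoff set in the primary screen, cut at about 17% in these data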;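 also: inhibitors lower polarization as more probe stays unbound to SIAE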
Of the large screens only hits and unclear results are named; the others gave an inactive call (follow-up assays come after a bar, where shown).

COc1ccc(C2=NN(C(=O)COc3ncnc4ccccc34)C(c3ccco3)C2)cc1 (stereo not given)	none
COc1ccc2[nH]c3c(N4CCC(O)(c5cccc(C(F)(F)F)c5)CC4)ncnc3c2c1	SIAE primary 18 | SIAE inh conf inactive
C#CCNC(=O)C[C@H]1C[C@@]2(C(=O)OC)C(=C[C@H](C(C)(C)C)O[C@@H]2C)N(Cc2ccc(Cl)cc2Cl)C1=O	none (no result: HTRA1 inhibitor, TCR CD3 inh)
CCCCOc1ccc(-c2nc(SCC(N)=O)n[nH]2)cc1	none
CN(C)CCCn1c(NCc2ccc3c(c2)OCO3)nc2ccccc21	SIAE primary 17.7 | SIAE inh conf inactive
Cc1ccc(NC(=S)NNS(=O)(=O)c2ccc3ccccc3c2)cc1Cl	SIAE primary 17.8 | SIAE inh conf inactive
Cc1nc(N2CCN(C(=O)C3CCCCC3)CC2)c2c3c(sc2n1)CCCC3	none (no result: HTRA1 inhibitor, TCR CD3 inh)
Cn1cccc1-c1cc(C(=O)N/N=C/c2ccccc2Cl)[nH]n1	none
Cc1ccc2nc(-c3ccc(NC(=O)CSc4nnc(-c5cc(C)[nH]n5)n4N)cc3)sc2c1	none (no result: HTRA1 inhibitor, TCR CD3 inh)
O=c1/c(=C/c2ccco2)sc2n1CN(c1cccc(Br)c1)CN=2	none
Cc1ccc(S(=O)(=O)Nc2cccc(C(=O)N3CCN(c4ccccc4O)CC3)c2)cc1F	SIAE primary 21 | SIAE inh conf inactive
COc1ccc(Nc2ccc(S(=O)(=O)N3CCCCC3)cc2[N+](=O)[O-])cc1Cl	SIAE primary 25 | SIAE inh conf inactive
Cc1cc(N2CCN(C(=O)OC(C)(C)C)C[C@H]2C)ccc1N1CCN(Cc2ccccc2)[C@@H](C)C1	none (no result: HTRA1 inhibitor)
Cc1ccc(N2C(=O)C3C4C=CC(C4)C3C2=O)cc1 (stereo not given)	none
CC(Sc1ccc(Cl)cc1)C(=O)NCC(c1ccco1)N1CCCCC1 (stereo not given)	SIAE primary 62.6 | SIAE inh conf inactive
COCCNc1nc(NCCOc2ccccc2)c2sc(-c3ccccc3)cc2n1	SIAE primary 22 (no result: HTRA1 inhibitor) | SIAE inh conf 21
O=[N+]([O-])c1cc(Br)cc(C=Nc2ccc3c(c2)OCO3)c1O	none
O=C(Cn1ccc(NC(=O)OCc2ccccc2)nc1=O)NCC1CCCO1 (stereo not given)	SIAE primary 18 | SIAE inh conf inactive
COC(=O)C1=C(C(C)=O)C(c2ccc(C(=O)OC)cc2)n2nnnc2N1 (stereo not given)	SIAE primary 23.1 | SIAE inh conf inactive
CCOC(=O)c1sc(=S)[nH]c1C	SIAE primary 18 | SIAE inh conf inactive
NC(=O)c1sc2nc(-c3cccs3)ccc2c1N	none
CCCCC(=O)NCCNC(=O)c1cc(OCC(F)(F)F)ccc1OCC(F)(F)F	SIAE primary 26 | SIAE inh conf inactive
CC(=O)OC12CCCN(C1)/C(=C/c1ccccc1)C2 (stereo not given)	none (no result: HTRA1 inhibitor, TCR CD3 inh)
CCCN(C(=O)CCc1cn(CCC)c2ccccc12)c1ccc(Oc2cccnc2)cc1	none (no result: HTRA1 inhibitor)
CCN(CC)C(=O)N1c2ccccc2Sc2ccccc21	SIAE primary 18 | SIAE inh conf inactive
CN(C)C(=O)C[C@H]1CC[C@H]2[C@H](COc3ccc(NC(=O)C4CC4)cc3C(=O)N2C)O1	none (no result: HTRA1 inhibitor, TCR CD3 inh)
Cc1occc1C(=O)N/N=C/c1c(O)ccc2ccccc12	none
CCOC(=O)/C(=N/Nc1ccc(OC)cc1)Sc1nnc(CCc2ccccc2)n1-c1ccccc1	SIAE primary 17 | SIAE inh conf inactive
CCN(CC)CCOc1nc(C)nc2c1oc1ccccc12	SIAE primary 18 | SIAE inh conf inactive
O=C(Cc1c[nH]c2ccccc12)Nc1ccc(Nc2cccnc2)c(-c2ccc(-c3ccccc3)cc2F)c1	SIAE primary 22.0 (no result: HTRA1 inhibitor) | SIAE inh conf inactive
Nc1[nH]c(C(=O)c2ccccc2)c(-c2cccc3ccccc23)c1C(=O)NC1CCCCC1	none (no result: HTRA1 inhibitor)
Cc1csc(Nc2ccc(Cl)cc2)n1	SIAE primary 19.0 | SIAE inh conf inactive
Clc1ccc2c(N/N=C/c3cccnc3)ccnc2c1	none
CC(C)C(NC(=O)[C@H](Cc1ccccc1)NC(=O)OCc1ccccc1)P(=O)(O)OC(Cc1ccccc1)C(=O)O (stereo not given in full)	none (no result: HTRA1 inhibitor, TCR CD3 inh)
COc1ccc(Nc2cc(C)c3c(O)cccc3n2)cc1	none
CC(=O)Nc1ccc(S(=O)(=O)NNC(=O)c2ccc([N+](=O)[O-])cc2)cc1	none
Nc1ncnc2c1ncn2[C@@H]1O[C@H](C(=O)N2CCC(F)(F)CC2)[C@@H](O)[C@H]1O	SIAE primary 52 (no result: HTRA1 inhibitor) | SIAE inh conf 57
CN1C(=O)c2cccc(NCCCN3C(=O)c4ccccc4C3=O)c2C1=O	none

Source: PubChem
